ABHD5 PLIN5 PPI – inhibitors of human ABHD5-perilipin-5 interaction | Q00G26+Q8WTS1 | Split G. princeps luciferase complementation, luminescence, 4 h | inhibition, % at 4 µM | 360,000 tested, 0.78% active | AID 602281;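 active means inhibition above the mean inhibition across every tested compound plus 3 SD, cut at about 22% in these data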;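 further: 0% = DMSO only wells and the 100% control is not disclosed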
Hsp70 act – transcriptional activators of Hsp70; HeLa Hsp70 promoter luciferase reporter, luminescence; scaled: vehicle 0, proteasome-inhibitor control 100%; activation, % at 10 µM; 200,000 tested, 0.04% active;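 active means activation above the mean across all tested compounds plus 3 SD, cutoff set per campaign, cut at about 5.5% in these data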;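 further: 100% = MG132 at 30 µM as the positive control and 0% = DMSO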
FXN GAA850 act – increases GAA850 frataxin promoter reporter activity. HEK293 lucGAA850 FXN promoter luciferase reporter, 24 h; percent of 10 µM SAHA response. activation, % at 6 µM. 360,000 tested, 0.56% active;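 active means activation above the average of all compounds screened plus 3 SD, cutoff fixed separately per campaign, cut at about 7.5% in these data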;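 further: 0% = DMSO wells and 100% = 10 µM SAHA wells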
TAG inh – triacylglycerol accumulation inhibition | H9c2 cells, Nile Red lipid (TAG) fluorescence; cells loaded with 200 µM oleic acid | inhibition, % at 12.5 µM | 230,000 tested, 0.66% active | AID 651582;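 active means pattern-corrected inhibition of lipid staining of at least 50% with the nuclear-stain viability signal not falling by more than 50%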;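 further: 0% = DMSO wells and 100% = triacsin C control wells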
HIF act – HIF pathway transcriptional activation | U2OS HRE-luciferase reporter, luminescence; normalized: DMSO 0%, desferrioxamine 100% | 300,000 tested, 0.32% active | AID 1910 | activation, % at 7.5 µM (by protocol);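 active means mean activation of at least 10% of the iron chelator positive control signal, with at least half of replicates also reaching 10%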
Rad51 HR inh – blocks human Rad51 in homologous recombination. inhibition, % at 10 µM. AID 1385. 200,000 tested, 0.085% active. hRad51 DNA strand exchange, fluorescence dequenching. Q06609;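 active means inhibition above 40% at the single screening dose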;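 further: 0% = DMSO control wells and 100% = blanks with heterologous ssDNA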
Target sequence (Q06609 whole entry, looked up): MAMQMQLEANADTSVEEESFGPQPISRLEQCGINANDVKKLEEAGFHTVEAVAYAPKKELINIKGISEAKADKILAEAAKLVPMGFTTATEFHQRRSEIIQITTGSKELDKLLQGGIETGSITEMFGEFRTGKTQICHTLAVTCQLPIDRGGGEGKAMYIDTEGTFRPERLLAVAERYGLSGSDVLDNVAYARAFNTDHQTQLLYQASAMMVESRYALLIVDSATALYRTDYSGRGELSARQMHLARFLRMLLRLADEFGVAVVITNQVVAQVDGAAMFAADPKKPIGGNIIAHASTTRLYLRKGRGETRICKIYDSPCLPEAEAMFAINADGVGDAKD
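material = hRad51 filaments on single-stranded DNA | timing = filaments 15 min 37 °C, then compound 30 min | signal = FRET fluorescence dequenching, excitation 485 nm, emission 520 nm | benchmarks = control wells and blank wells on each plate | evaluation = percent inhibition relative to plate controls and blanks | compound = 10 µM final, single point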
TAG conf – triacylglycerol accumulation inhibition, confirmation; inhibition, % at 12.5 µM; H9c2 lipid accumulation, Nile Red fluorescence; cells loaded with 200 µM oleic acid; shares compounds with TAG inh; 990 tested, 71% active;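 active means mean inhibition across replicates of 40% or more; inactive means mean inhibition below 40%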;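 further: plate controls were DMSO only wells for no effect and Triacsin C treated wells for full effect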
Numbers without * were called inactive; nt = no result shown. Only some compounds are listed: those with a hit (about 1.9% of all), similar ones and a draw of the others.

SMILES | ABHD5 PLIN5 PPI | Hsp70 act | FXN GAA850 act | TAG inh | HIF act | Rad51 HR inh | TAG conf
Cc1ccc(C)c(Sc2ccc(NC(=O)CCl)cc2)c1 | nt | 0.0 | nt | nt | -0.5 | 2.9 | nt
COc1cccc(C2N(c3cccc(Cl)c3)C(=O)C3CCCN32)c1 (stereo unspecified) | -3.6 | 0.1 | 1.5 | nt | -0.3 | 3.6 | nt
CCCCCCCCn1c(N2CCN(c3cccc(Cl)c3)CC2)nc2c1c(=O)[nH]c(=O)n2C | -2.4 | 0.1 | 0.2 | 65.3* | -0.2 | 5.0 | 65.6*
COc1ccc(CC(=O)Nc2ccc(-c3ccc4nnc(C)n4n3)cc2)cc1OC | -4.6 | -0.3 | 2.6 | 57.8* | 0.1 | -33.0 | 71.5*
O=C(Nc1ccccc1F)c1coc(=O)c(Br)c1 | 0.1 | 0.1 | 2.1 | 6.6 | 0.3 | 21.6 | nt
COc1cc(/C=C2/NC(=O)N(Cc3ccccc3F)C2=O)ccc1O | -8.5 | 0.3 | 0.5 | 59.0* | 0.0 | nt | 63.1*
C/C=C/C(=O)Nc1cccc(C2=NOC3(C2)C[C@@H](C(N)=O)N(C(=O)/C(C)=C/C)C3)c1 (stereo partly specified) | 0.7 | nt | -1.5 | -9.0 | -0.5 | -5.7 | nt
CCn1c(SCC(=O)Nc2nc(-c3ccc(C)cc3)cs2)nnc1-c1ccccc1O | -2.4 | -0.1 | -1.9 | 80.4* | 0.2 | 8.4 | 67.5*
Clc1cccc(Nc2nc(-c3ccncc3)cs2)c1 | 3.8 | -0.3 | 6.9 | 80.7* | 3.0 | 3.5 | 59.4*
COc1ccccc1Nc1nnc(SCC(=O)Nc2nc(-c3ccc(F)cc3)cs2)s1 | -6.0 | -0.2 | 0.2 | 51.3* | -0.3 | nt | 57.4*
C=CC[C@H](CC(=O)N(CCO)Cc1ccccc1)C(=O)N[C@H](COC(=O)[C@H](CC=C)CC(=O)OC(C)(C)C)Cc1ccccc1 | -2.5 | nt | -8.3 | 22.1 | nt | nt | nt
CC(/C=C/c1ccco1)=N\NC(=O)c1cccc(Cl)c1 | 3.0 | 0.3 | 4.4 | nt | nt | 13.3 | nt
Cc1[nH]c2ccccc2c1C(c1ccccn1)N1CCC(C)CC1 (stereo unspecified) | -2.4 | -0.3 | 2.0 | 51.4* | -0.4 | -9.8 | 55.2*
